Experiments:
[1] = Mouse model pharmacokinetic study; conditions: in vivo, 10 mg/kg
Procedure, shortened: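 Mouse plasma was analysed by a validated LC/MS/MS assay. Proteins were precipitated with an equal volume of acetonitrile after adding an internal standard (a related analogue, final 1000 ng/mL), then vortexed 10 min and centrifuged at 14,000 rpm. Standard ranges were 1–1,000 ng/mL for parent and 10–10,000 ng/mL for prodrug. Separation used a C18 column with a 0.1% formic acid/acetonitrile gradient at 1 mL/min. Detection was positive electrospray on a triple quadrupole.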

γ-H2Ax in MOLM-14 cells = experiment: Gamma-H2Ax DNA damage assay in MOLM-14 cells; format: cell-based, human; conditions: MOLM-14 cells grown in 0.5 and 4 μM for 24 hours
Procedure, shortened: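 MOLM-14 cells were seeded the evening before at 1×10^5 cells/mL in RPMI 1640/10% FBS. Controls were DMSO and 6.0 Gy gamma irradiation (collected after 1 h); treated cells were collected after 24 h. Cells were washed in PBS/2% serum, cytospun at 1.5×10^5 cells/slide, fixed 15 min in 4% PFA, permeabilised (Triton X-100 buffer), and blocked overnight in 10% FBS/PBS/0.1% Triton. Staining used anti-γ-H2Ax plus DyLight anti-mouse secondary with DAPI mount; slides were examined by fluorescence microscopy.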

[2] = tested on: various cancer cell lines; experiment: Cancer cell line screening, all cell lines together; format: cell-based, human; conditions: for IC50: Homo sapiens, read-out: IC50 in cancer cell lines, lowest value
Mouse plasma stability = format: in vitro ADME
Procedure, shortened: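 Mouse plasma was spiked with 500 ng/mL prodrug and assayed for both prodrug and parent at 0, 5, 15, 30, 45, 60 and 90 min. Conversion was expressed as analyte counts to avoid differences between the two standard curves.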

[3] = Aqueous benchtop stability at CCPC; format: physicochemical; conditions: LC/MS; for deviation of recovered from expected concentration in aqueous solution: 5-500 ng/mL in 1:1 acetonitrile/Millipore H2O
Procedure, shortened: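 Prodrug and its parent were spiked at 5, 12.5, 25, 50, 125, 250 and 500 ng/mL into 1:1 acetonitrile/Millipore water. Both analytes were measured by LC/MS. Concentrations were quantified against a previously constructed calibration curve at the same concentrations.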

[4] = Aqueous benchtop stability in phosphate buffer; format: physicochemical; conditions: 25 μg/mL, pH 5.0, 7.0 and 7.5, room temperature, up to 24 hours
Procedure, shortened: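 Test compound at 1 mg/mL in anhydrous DMSO (stock) was spiked into phosphate buffer at 25 μg/mL, at pH 5.0, 7.0 and 7.5, and stirred at room temperature. Aliquots were taken at 0, 0.25, 0.5, 1, 4, 8 and 24 h and checked by TLC against a verified standard. Aliquots were then extracted twice with chloroform, and the residue was examined by 1H NMR to confirm the TLC findings.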

Stability in human serum = format: in vitro ADME; conditions: pooled human serum, up to 24 hours
Procedure, shortened: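 The test compound came from a 1 mg/mL anhydrous DMSO stock and was incubated in pooled human serum […]. It followed the same workflow as the buffer test. Timed aliquots were taken up to 24 h and compared by TLC against a verified standard. Aliquots were then extracted with two chloroform portions, the solvent was removed, and the residue was analysed by 1H NMR to verify TLC.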

female nude mice = experiment: Maximum tolerated dose assay; format: in vivo
HeLa cells = conditions: read-out: IC50 against HeLa cells; cited from earlier work
[5] = tested on: A549 adenocarcinomic human alveolar basal epithelial cells; experiment: IC50 proliferation assay; format: cell-based; conditions: A549, 72 h, read-out: A549 cancer cell line activity (IC50)
Procedure, shortened: (§1)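 Cells were grown at 37 °C in 5% CO2 in RPMI 1640 or DMEM with 10% heat-inactivated FBS and 1% glutamine, then seeded in 96-well plates the afternoon before treatment. About 18 h later, the test compound was semi-serially diluted in DMSO, then in growth medium, and added. After 72 h, WST-1 was added and plates were read after a further 4 h at 37 °C. Assays were run in triplicate.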

[6] = tested on: MOLM-14 acute monocytic leukemia cells; experiment: IC50 proliferation assay; format: cell-based; conditions: Homo sapiens, MOLM-14, 72 h, read-out: MOLM14 cancer cell line activity (IC50)
Procedure, shortened: as §1

Clc1nc(Cl)c2[nH]cc(I)c2n1 [Compound 7, 2,4-Dichloro-7-iodo-5H-pyrrolo[3,2-d]pyrimidine]
time to little to no detection of the compound in mouse plasma [1]: ≤ 70 min
DNA damage (γ-H2Ax staining) (γ-H2Ax in MOLM-14 cells): significant DNA damage
IC50 [2]: ≥ 0.014 µM
deviation in plasma over the time frame investigated (Mouse plasma stability; mouse plasma, 0-90 minutes): 5.7%
stability in plasma (Mouse plasma stability; mouse plasma, time frame investigated (0-90 minutes)): excellent stability
deviation of recovered from expected concentration in aqueous solution [3]: ≤ 5.7%
aqueous stability in phosphate buffer [4]: stable
stability in human serum (Stability in human serum): stable

Cc1ccc(S(=O)(=O)n2cc(I)c3nc(Cl)nc(Cl)c32)cc1 [Compound 9, 2,4-Dichloro-7-iodo-5-tosyl-pyrrolo[3,2-d]pyrimidine]
time to undetectable in biological media (Mouse plasma stability; biological media (Figure 4, mouse plasma)): ≤ 1 hour
conversion of 9 to 7 in mouse plasma (Mouse plasma stability; mouse plasma spiked with 500 ng/mL, 0-90 minutes): Significant conversion
hydrolysis of 9 to 7 in aqueous solution ([3]; 1:1 acetonitrile/Millipore H2O): no observed hydrolysis
deviation of recovered from expected concentration in aqueous solution [3]: 15.8%
increase in maximum tolerated dose compared to parent compound 7 (female nude mice; fold, versus 7): four-fold
aqueous stability in phosphate buffer [4]: stable

Clc1nc(Cl)c2c(n1)c(I)cn2COCc1ccccc1 [Compound 8, 5-((Benzyloxy)methyl)-2,4-dichloro-7-iodo-pyrrolo[3,2-d]pyrimidine]
decrease of activity compared to the parent ([2]; fold, versus parent 7, Table 1 cell lines): ten-fold

Clc1nc(Cl)c2[nH]ccc2n1 [Compound 5, 2,4-Dichloro-5H-pyrrolo[3,2-d]pyrimidine]
IC50 [2]: ≥ 0.014 µM
IC50 (HeLa cells): 19 ± 3 µM
IC50 [5]: 14.5 ± 3.5 µM
IC50 [6]: 9.5 ± 3.1 µM

Clc1nc(Cl)c2[nH]cc(Br)c2n1 [Compound 6, 7-Bromo-2,4-dichloro-5H-pyrrolo[3,2-d]pyrimidine]
IC50 [2]: ≥ 0.014 µM
IC50 (HeLa cells): 0.92 ± 0.04 µM
toxicity relative to 7 (female nude mice; female, nude, mouse, in vivo): 2 fold
aqueous stability in phosphate buffer [4]: stable
stability in human serum (Stability in human serum): stable
